# Shown are actives, neighbours in structure and some others; about 5.9% of the full set was active somewhere.
# Pf Dd2 growth = blocks growth of Plasmodium falciparum Dd2 parasites; activity change, % at 10 µM; P. falciparum Dd2 growth, SYBR Green, 72 h; active compounds read low; 94,000 tested, 2.3% active; in the data active = activity change below about -80%; inconclusive = no clear call, values can overlap the other calls
# IDH1 R132H inh = IDH1 R132H (human) inhibition. IDH1 R132H reductase, diaphorase/resazurin fluorescence, 60 min. AID 624101. inhibition, % at 10 µM. 70,000 tested, 0.18% active. O75874; in the data active = inhibition above about 34%; inconclusive = no clear call, values can overlap the other calls; inactive = below about 11%
# Target sequence (O75874 whole entry R132H): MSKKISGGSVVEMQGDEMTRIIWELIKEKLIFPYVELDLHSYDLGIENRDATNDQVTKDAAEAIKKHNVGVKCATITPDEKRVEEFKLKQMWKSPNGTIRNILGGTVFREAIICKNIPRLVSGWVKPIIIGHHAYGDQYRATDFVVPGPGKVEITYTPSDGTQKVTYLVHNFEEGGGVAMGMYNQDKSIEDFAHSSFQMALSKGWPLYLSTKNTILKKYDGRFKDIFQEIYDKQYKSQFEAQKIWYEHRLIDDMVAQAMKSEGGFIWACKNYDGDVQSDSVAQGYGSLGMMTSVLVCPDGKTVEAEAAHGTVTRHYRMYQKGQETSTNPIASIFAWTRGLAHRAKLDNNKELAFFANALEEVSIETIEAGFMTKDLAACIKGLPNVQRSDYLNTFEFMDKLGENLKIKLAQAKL
# Tcruzi prolif = inhibitors of T. cruzi proliferation; T. cruzi beta-gal in NIH3T3, GalScreen luminescence, 90 h; inhibition, % at 8.34 µM; 77,000 tested, 5.9% active;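 active = mean inhibition above about 93%, with at least 55% of replicates each passing it, limit read from the data, passing the limit was not always enough; inconclusive = only one of those two conditions holds; inactive = neither condition holds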
# KDM4C inh = inhibitors of human demethylase GASC-1 KDM4C; GST-KDM4C 2-372, H3K9me3 peptide, LANCE TR-FRET; inhibition, % at 12.5 µM; 96,000 tested, 0.15% active;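 active = mean replicate inhibition above about 25%, with at least 55% of replicates also reaching it, limit read from the data, passing the limit was not always enough; inconclusive = only one of those two conditions met; inactive = neither condition met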
#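 Material: GST-tagged GASC-1 (JMJD2C) catalytic fragment, aa 2-372 / Quantity: enzyme final amount 10 nM / Medium: HEPES buffer, pH 7.5, plus ascorbate / Doses: one test concentration per compound / Incubation: 30 min reaction, 60 min detection, RT / Measured by: LANCE TR-FRET / Read-out: inhibition from TR-FRET ratio decrease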
# A number is an active result; 0 = inactive; ? = inconclusive; - = no result given; ! = not confirmed by another sample.
SMILES,Pf Dd2 growth,IDH1 R132H inh,Tcruzi prolif,KDM4C inh
COc1ccc(-c2ccc([C@@H]3[C@H]4CN(C(=O)NC(C)C)CCCCN4[C@H]3CO)cc2)cc1,0,-,0,0
COc1cccc(NC(=O)CN(C)S(=O)(=O)c2ccc3ccccc3c2)c1,-,0,-,-
COC(=O)C[C@H]1[C@]2(C)C3=C(C)[C@H](c4ccoc4)C[C@H]3O[C@@H]2[C@H](O)C2[C@](C)(C(=O)OC)C=CC(=O)[C@@]21C (some centres not stated),-,0,-,-
COc1cccc(CN2CC3(CN(CC4CCOCC4)C3)c3c([nH]c4cc(OC)ccc34)[C@H]2CO)c1,-82.9,-,-,0
CN(C)CCCC[C@@H]1NC(=O)[C@H]2C[C@@H](C(=O)NCc3ccc(F)cc3)[C@@H](c3ccc(O)cc3)N2C1=O,-,42.3,-,-
C[C@@H]1CN([C@@H](C)CO)S(=O)(=O)c2ccc(-c3cncnc3)cc2O[C@H]1CN(C)Cc1ccncc1,0,0,0,0
C[C@H](CO)N1C[C@H](C)[C@H](CN(C)C(=O)c2ccccc2F)Oc2ncc(C#Cc3ccccc3)cc2C1=O,0,-,0,0
CCOc1ccc(NC(=O)CC2C(=O)NCCN2C(=O)c2ccccc2)cc1 (configuration not stated),-,0,-,-
O=C(OCc1cccc([N+](=O)[O-])c1)c1ccc(NC(=O)c2ccco2)cc1,-,0,-,-
O=S(=O)(c1ccc(F)cc1)N1CCCCN2[C@H](C1)[C@H](c1ccc(-c3ccccc3)cc1)[C@@H]2CO,0,-,0,0
O=C(C1CCCC1)N1CC(=O)N2[C@H](C1)[C@@H](c1ccc(C#CCc3ccccc3)cc1)[C@@H]2CO,-89.0,-,-,0
CCS(=O)(=O)N1CCCCN2[C@H](C1)[C@@H](c1ccc(C#Cc3ccccn3)cc1)[C@@H]2CO,0,-,0,0
C[C@@H]1CN([C@H](C)CO)C(=O)c2cccc(NC(=O)CCCCCC(=O)Nc3ccccc3N)c2O[C@H]1CN(C)S(=O)(=O)c1cccs1,0,0,-,0
COCCNS(=O)(=O)c1cc([N+](=O)[O-])ccc1C,-,0,-,-
COc1ccc(NC(=O)N(C)C[C@H]2OCCCC[C@@H](C)Oc3ccc(N(C)C)cc3C(=O)N([C@@H](C)CO)C[C@H]2C)cc1,-83,-,0,0
Cc1cc(C)cc(N(CC(=O)Nc2c(C)cc(C)cc2C)S(C)(=O)=O)c1,-,0,-,-
COc1ccc2c3c([nH]c2c1)[C@@H](CO)N(Cc1cc(F)ccc1F)CC31CCN(C(C)=O)CC1,-83.0,-,-,0
COc1cccc(NC(=O)N2[C@@H](CO)[C@H](c3ccccc3)[C@@H]2CNCC(C)C)c1,-91,-,-,0
CCCN(C)C[C@H]1Oc2cc(C#Cc3cccnc3)ccc2S(=O)(=O)N([C@@H](C)CO)C[C@H]1C,-84,0,0,0
COc1ccc2c3c([nH]c2c1)[C@H](CO)N(C(=O)Cc1ccccn1)CC31CCN(Cc2ccccn2)CC1,0,-,-,0
C[C@@H]1CN([C@H](C)CO)C(=O)c2ccccc2-c2ccccc2CO[C@@H]1CN(C)Cc1ccc(Oc2ccccc2)cc1,-88.0,0,-,0
C[C@H]1CN([C@@H](C)CO)C(=O)Cc2cc(NC(=O)C3CCCCC3)ccc2O[C@@H]1CN(C)Cc1ccc(C(=O)Nc2ccccc2N)cc1,-88,0,-,0
OC[C@@H]1CC[C@@H]2O[C@H](CCc3ccc(C#Cc4ccccc4)cc3)[C@H](n3cc(-c4ccccc4)nn3)C[C@@H]2O1,-84,-,-,-
CSc1ccccc1NC(=O)C(C)N(c1ccc(C)cc1)S(C)(=O)=O (configuration not stated),-,0,-,-
C[C@H](CO)N1C[C@H](C)[C@H](CN(C)S(=O)(=O)c2ccc(C(F)(F)F)cc2)OCc2ccccc2-c2ccccc2C1=O,-85.0,0,0,0
SMILES,Pf Dd2 growth,IDH1 R132H inh,Tcruzi prolif,KDM4C inh
COc1ccc2c3c([nH]c2c1)[C@H](CO)N(C(=O)CN(C)C)CC31CCN(Cc2ccccc2)CC1,-82,-,-,0
C[C@@H]1CN([C@H](C)CO)C(=O)c2cccc(NC(=O)CCCCCC(=O)Nc3ccccc3N)c2O[C@@H]1CN(C)S(=O)(=O)c1ccccc1,-89,0,-,0
CN(C)C(=O)C[C@H]1C[C@@H]2c3cc(NS(=O)(=O)c4ccc(F)cc4)ccc3O[C@@H]2[C@H](CO)O1,0,0,0,0
CC(C)CC#Cc1ccc2c(c1)O[C@H](CN(C)C(=O)Cc1cccnc1)[C@@H](C)CN([C@@H](C)CO)S2(=O)=O,0,54,-,0
C[C@@H]1CCCCO[C@@H](CN(C)Cc2ccc3c(c2)OCO3)[C@H](C)CN([C@@H](C)CO)C(=O)c2cc(N(C)C)ccc2O1,0,-,102.0!,-
CC(C)NC(=O)Nc1ccc2c(c1)C(=O)N([C@@H](C)CO)C[C@@H](C)[C@H](CN(C)C(=O)Nc1cccc3ccccc13)OCCCC[C@H](C)O2,-86,-,0,0
COc1ccc2c3c([nH]c2c1)[C@@H](CO)N(Cc1cccc(F)c1)CC31CCN(CC2CC2)CC1,-80.4,-,-,0
C[C@H](CO)N1C[C@H](C)[C@H](CN(C)C(=O)Nc2cccc(Cl)c2Cl)OCc2ccccc2-c2c(n(C)c3ccccc23)C1=O,0,-,-,0
C[C@@H]1CN([C@@H](C)CO)S(=O)(=O)c2ccc(C3=CCCCC3)cc2O[C@H]1CN(C)C(=O)Cc1cccnc1,0,45.1,0,0
CCc1c(O)cc(OC)c2c1O[C@H](C)CC2=O,-,0,-,-
C[C@H]1CN([C@@H](C)CO)C(=O)c2cccc(NC(=O)Nc3ccc(F)cc3)c2O[C@@H]1CN(C)Cc1ccc(-c2ccccc2)cc1,0,0,0,0
C[C@@H]1CN([C@@H](C)CO)C(=O)c2cc(NC(=O)Nc3ccc(F)cc3)ccc2O[C@@H](C)CCCCO[C@H]1CN(C)S(=O)(=O)c1cccs1,0,0,0,0
CC(=O)N1CC[C@@H]2[C@@H](CO)Nc3ccc(C#Cc4ccccc4F)cc3[C@@H]21,-82.6,-,0,0
COc1ccc(S(=O)(=O)N(C)C[C@@H]2OCCCC[C@H](C)Oc3ccc(NS(=O)(=O)c4ccc(C)cc4)cc3C(=O)N([C@H](C)CO)C[C@@H]2C)cc1,0,-,113,0
O=C(CCCCCC(=O)Nc1ccccc1O)N=NC=C1C=CN(O)C=C1,-,0,-,-
COc1cccc(NC(=O)CSc2nnc(-c3ccccc3O)n2-c2ccccc2)c1,-,0,-,-
O=C(CSc1nc2ccccc2c(=O)n1Cc1ccco1)c1ccc(Br)cc1,-,0,-,-
COc1ccc2c3c(n(C)c2c1)[C@@H](CO)N(C(=O)Nc1ccc(F)cc1)CC31CN(C(=O)c2ccc3c(c2)OCO3)C1,-87,-,-,0
